Assay results reported in ChEMBL document CHEMBL1140997 (Bioorg Med Chem, 2009).
pIC50: −log10 of the molar value.

Experiments:
[1] = Inhibition of TNFalpha induced NF-kappaB activation in human 293 cells after 24 hrs by luciferase reporter gene assay; assay type: cell-based; settings: HEK293, 24 h
Outline: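 Cells incubated 24 h with TNFα (20 ng/ml) and test compounds, PBS-washed, lysed 10 min, luciferase read. Screen at 20 µg/ml; active compounds then run as dose-response in duplicate. Values are % of TNFα-treated control; IC50 from five serial dilutions, mean of two experiments.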

[2] = molecular target: Prostaglandin G/H synthase 1 (Homo sapiens, UniProt P23219); assay: Inhibition of COX1
Outline: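 Reaction in 100 mM Tris-HCl pH 8.0 containing 1 µM heme, 500 µM phenol and 300 µM epinephrine, with enough COX-1 to make 150 ng/ml PGE2. Started with arachidonic acid (10 µM final), 10 min at room temperature, stopped into indomethacin. PGE2 measured by ELISA against a PGE2 standard curve. Values are % of solvent control; IC50 from four serial dilutions, mean of two experiments.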

[3] = molecular target: T1, Prostaglandin G/H synthase 2 (Homo sapiens, UniProt P35354); assay: Inhibition of COX2
T1 sequence (P35354 whole entry): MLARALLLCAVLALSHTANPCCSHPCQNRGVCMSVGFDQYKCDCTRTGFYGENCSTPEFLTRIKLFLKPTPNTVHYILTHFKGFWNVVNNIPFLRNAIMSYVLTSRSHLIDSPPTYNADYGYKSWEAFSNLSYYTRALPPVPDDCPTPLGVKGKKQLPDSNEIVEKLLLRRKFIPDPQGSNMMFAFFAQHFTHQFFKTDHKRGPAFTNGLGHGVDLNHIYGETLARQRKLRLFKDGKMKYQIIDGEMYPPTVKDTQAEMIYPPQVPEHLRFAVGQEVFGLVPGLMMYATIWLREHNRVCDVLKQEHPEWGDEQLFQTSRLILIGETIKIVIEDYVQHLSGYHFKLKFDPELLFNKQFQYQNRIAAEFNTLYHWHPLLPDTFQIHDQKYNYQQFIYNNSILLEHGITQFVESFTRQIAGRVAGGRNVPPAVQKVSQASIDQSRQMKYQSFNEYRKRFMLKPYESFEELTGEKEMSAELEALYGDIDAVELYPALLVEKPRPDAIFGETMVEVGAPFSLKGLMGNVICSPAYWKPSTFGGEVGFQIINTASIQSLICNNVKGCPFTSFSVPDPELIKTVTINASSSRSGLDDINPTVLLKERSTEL

Prostaglandin G/H synthase 1, sequence (P23219 whole entry): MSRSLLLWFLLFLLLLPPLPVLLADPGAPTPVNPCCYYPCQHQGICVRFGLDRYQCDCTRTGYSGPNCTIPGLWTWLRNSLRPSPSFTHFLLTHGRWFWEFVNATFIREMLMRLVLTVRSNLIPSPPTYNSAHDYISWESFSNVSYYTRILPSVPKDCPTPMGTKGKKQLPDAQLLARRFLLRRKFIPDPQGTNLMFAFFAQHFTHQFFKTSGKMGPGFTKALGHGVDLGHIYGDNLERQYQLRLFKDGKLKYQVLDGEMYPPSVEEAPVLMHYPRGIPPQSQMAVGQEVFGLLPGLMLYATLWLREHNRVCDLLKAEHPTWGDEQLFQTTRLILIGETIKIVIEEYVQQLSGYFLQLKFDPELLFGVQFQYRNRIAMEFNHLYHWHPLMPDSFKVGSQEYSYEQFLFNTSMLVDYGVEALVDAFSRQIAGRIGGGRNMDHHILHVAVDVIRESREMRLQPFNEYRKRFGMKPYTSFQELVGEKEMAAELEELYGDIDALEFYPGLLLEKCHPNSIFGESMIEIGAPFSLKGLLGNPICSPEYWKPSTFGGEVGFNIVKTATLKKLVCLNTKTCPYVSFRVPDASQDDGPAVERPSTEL

| pIC50 [1] | pIC50 [2] | pIC50 [3] | SMILES |
| --- | --- | --- | --- |
| 4.43 | – | – | COc1cc(/C=C/c2ccc(F)cc2)cc(OC)c1 |
| – | 5.00 | 5.23 | COc1cc(/C=C/c2ccc([N+](=O)[O-])cc2)cc(OC)c1 |
| 4.91 | – | – | COc1ccc(/C=C/c2ccc(O)c(O)c2)cc1 |
| 4.28 | – | – | COc1ccc(/C=C/c2ccc(OC)c(OC)c2)cc1 |
| – | 6.00 | – | CC/C(=C\c1ccc(C(F)(F)F)cc1)c1cc(O)cc(O)c1 |
| 4.43 | – | – | C/C(=C\c1ccc(O)c(O)c1)c1ccc(Cl)cc1 |
| 4.99 | 4.94 | – | Oc1ccc(/C=C/c2cccc(F)c2)cc1O |
| – | 5.13 | 5.66 | CC/C(=C\c1ccc(N(C)C)cc1)c1cc(O)cc(O)c1 |
| 4.57 | – | – | CC/C(=C\c1cc(OC)cc(OC)c1)c1ccc(OC)c(OC)c1 |
| – | 4.52 | 4.83 | CC/C(=C\c1cc(O)cc(O)c1)c1ccc(N(C)C)cc1 |
| 4.75 | – | – | Oc1ccc(/C=C/c2ccc(F)cc2)cc1O |
| 4.46 | – | – | COc1ccc(/C=C/c2ccc(N(C)C)cc2)cc1OC |
| – | 5.72 | 5.80 | C/C(=C\c1cc(O)cc(O)c1)c1ccc(O)cc1 |
| 4.47 | 6.01 | – | C/C(=C\c1cc(O)cc(O)c1)c1ccc(C(F)(F)F)cc1 |
| 4.83 | – | – | Oc1ccc(/C=C/c2ccc(C(F)(F)F)cc2)cc1O |
| 5.16 | – | – | Oc1ccc(/C=C/c2ccc3ccccc3c2)cc1O |
| 4.45 | 4.91 | 4.80 | COc1ccc(/C(C)=C/c2cc(O)cc(O)c2)cc1 |
| 4.57 | – | – | COc1ccc(/C(C)=C/c2cc(OC)cc(OC)c2)cc1 |
| – | – | 5.76 | C/C(=C\c1ccc(C(F)(F)F)cc1)c1ccc(O)c(O)c1 |
| – | 4.74 | – | Oc1cc(O)cc(/C=C/c2ccc3ccccc3c2)c1 |
| – | 4.96 | – | C/C(=C\c1ccc(C(F)(F)F)cc1)c1cc(O)cc(O)c1 |
| – | 5.27 | – | CC/C(=C\c1cccc(F)c1)c1cc(O)cc(O)c1 |
| 4.59 | – | – | COc1ccc(/C=C(/c2cccc(C(F)(F)F)c2)C(F)(F)F)cc1OC |
| 4.89 | 4.53 | – | Oc1cc(O)cc(/C=C/c2ccc(C(F)(F)F)cc2)c1 |
| 4.67 | – | – | C/C(=C\c1ccc(O)c(O)c1)c1ccc(O)cc1 |
| – | 4.49 | – | COc1cc(/C=C(\C)c2ccc(C(F)(F)F)cc2)cc(OC)c1 |
| – | 6.77 | 5.48 | CC/C(=C\c1cc(O)cc(O)c1)c1ccc2ccccc2c1 |

Further lines, the compound ahead of its results:

| SMILES | pIC50 [1] | pIC50 [2] | pIC50 [3] |
| --- | --- | --- | --- |
| Oc1ccc(/C=C/c2ccc(O)c(O)c2)cc1 | 4.90 | – | – |
| COc1cc(/C=C(/c2ccc(F)cc2)C(F)(F)F)cc(OC)c1 | 4.41 | 5.52 | – |
| Oc1cc(O)cc(/C=C/c2ccc(F)cc2)c1 | 4.28 | 4.29 | – |
| COc1ccc(/C=C/c2cccc(F)c2)cc1OC | 4.41 | 5.49 | – |
| C/C(=C\c1cc(O)cc(O)c1)c1cccc(F)c1 | – | 5.31 | 5.60 |
| CC/C(=C\c1cc(O)cc(O)c1)c1ccc(Cl)cc1 | 4.42 | 4.94 | – |
| CC/C(=C\c1cc(O)cc(O)c1)c1cccc(F)c1 | 4.59 | 5.46 | 4.75 |
| COc1cc(/C=C/c2ccc3ccccc3c2)cc(OC)c1 | 4.73 | – | – |
| COc1cccc(/C=C/c2ccc(OC)c(OC)c2)c1 | 4.76 | – | – |
| COc1ccc(/C(=C/c2cc(OC)cc(OC)c2)C(F)(F)F)cc1 | 4.42 | – | – |
| COc1ccc(/C=C(/c2cc(OC)cc(OC)c2)C(F)(F)F)cc1 | – | 5.11 | – |
| COc1ccc(/C(C)=C/c2ccc3ccccc3c2)cc1 | 4.32 | – | – |
| COc1ccc(/C(C)=C/c2cc(O)cc(O)c2)cc1OC | 4.88 | 4.94 | – |
| C/C(=C\c1cc(O)cc(O)c1)c1ccc(Cl)cc1 | 4.41 | 5.28 | – |
| C/C(=C\c1ccc2ccccc2c1)c1cc(O)cc(O)c1 | 4.37 | – | – |
| C/C(=C\c1ccc(N(C)C)cc1)c1cc(O)cc(O)c1 | – | 4.97 | 5.76 |
| COc1cc(/C=C(/c2cccc(C(F)(F)F)c2)C(F)(F)F)cc(OC)c1 | 4.50 | – | – |
| Oc1cc(O)cc(/C=C/c2cccc(F)c2)c1 | – | 4.78 | 6.09 |
| O=[N+]([O-])c1ccc(/C=C/c2cc(O)cc(O)c2)cc1 | – | 5.66 | 4.50 |
| CN(C)c1ccc(/C=C/c2cc(O)cc(O)c2)cc1 | – | 4.75 | – |
| C/C(=C\c1ccc(C(F)(F)F)cc1)c1ccc(O)cc1 | – | 4.44 | 6.33 |
| C/C(=C\c1ccc(O)cc1)c1cc(O)cc(O)c1 | 4.58 | 5.72 | 5.75 |
| COc1ccc(/C=C(\C)c2cc(O)cc(O)c2)cc1OC | – | 4.97 | 4.89 |
| C/C(=C\c1cccc(F)c1)c1cc(O)cc(O)c1 | – | 4.98 | – |
| CC/C(=C\c1ccc(OC)c(OC)c1)c1cc(O)cc(O)c1 | – | 5.01 | – |
| COc1cc(/C=C/c2ccc(O)cc2)cc(OC)c1 [PTEROSTILBENE] | 4.71 | 6.15 | 6.09 |
| COc1ccc(/C=C/c2cc(O)cc(O)c2)cc1 [RESVERATROL 4'-METHYL ETHER] | – | 4.59 | 4.71 |
| Oc1ccc(/C=C/c2cc(O)cc(O)c2)cc1 [RESVERATROL] | 4.79 | – | – |
| COc1ccc(/C=C/c2cc(OC)cc(OC)c2)cc1 [TRISMETHOXYRESVERATROL] | 4.55 | – | – |
